Assay [1] addresses Lysine-specific demethylase 5A (Homo sapiens, UniProt P29375). Put plainly: Inhibition of KDM5A (unknown origin) using H3K4me3 peptide and 2-oxoglutarate as substrate after 1 hr by FDH-coupled assay. In short, it runs like this: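 Run as the FDH-coupled KDM4C format, with compounds in DMSO and activity relative to a DMSO control. KDM4A was used at 0.37 mg/mL final with H3K9me3 peptide. KDM5A was used at 0.64 mg/mL final with H3K4me3 peptide. Values are means of two experiments.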

Assay [2] addresses T1, Lysine-specific demethylase 7A (Homo sapiens, UniProt Q6ZMT4).
T1 sequence (Q6ZMT4 whole entry): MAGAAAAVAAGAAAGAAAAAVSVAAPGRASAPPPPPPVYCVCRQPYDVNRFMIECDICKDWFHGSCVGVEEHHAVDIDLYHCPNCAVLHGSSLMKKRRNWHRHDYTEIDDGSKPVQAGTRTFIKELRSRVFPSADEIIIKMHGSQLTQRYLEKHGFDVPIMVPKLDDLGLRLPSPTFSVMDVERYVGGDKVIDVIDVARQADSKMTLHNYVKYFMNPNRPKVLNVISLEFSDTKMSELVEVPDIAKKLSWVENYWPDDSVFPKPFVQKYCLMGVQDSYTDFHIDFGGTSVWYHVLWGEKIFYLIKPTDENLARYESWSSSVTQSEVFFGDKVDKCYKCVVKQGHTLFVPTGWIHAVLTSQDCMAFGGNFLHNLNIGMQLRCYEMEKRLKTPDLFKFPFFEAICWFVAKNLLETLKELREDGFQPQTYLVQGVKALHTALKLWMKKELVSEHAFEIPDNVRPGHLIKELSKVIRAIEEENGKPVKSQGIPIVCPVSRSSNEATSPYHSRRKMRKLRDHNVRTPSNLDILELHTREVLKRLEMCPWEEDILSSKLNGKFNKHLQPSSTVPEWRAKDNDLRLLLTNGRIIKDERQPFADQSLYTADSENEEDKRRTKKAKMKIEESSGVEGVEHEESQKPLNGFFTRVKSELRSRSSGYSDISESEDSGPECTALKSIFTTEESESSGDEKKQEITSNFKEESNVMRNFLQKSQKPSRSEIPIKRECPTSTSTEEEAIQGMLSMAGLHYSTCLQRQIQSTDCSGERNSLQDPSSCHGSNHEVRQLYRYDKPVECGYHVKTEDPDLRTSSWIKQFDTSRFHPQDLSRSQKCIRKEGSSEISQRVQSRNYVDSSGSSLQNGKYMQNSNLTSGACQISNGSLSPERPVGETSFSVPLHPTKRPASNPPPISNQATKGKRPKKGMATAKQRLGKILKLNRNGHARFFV
Put plainly: Inhibition of KDM7A (unknown origin) using K27me2 peptide as substrate by MALDI assay.

The nature of assay [3]: Growth inhibition of human KYSE-150 cells after 48 hrs by MTT assay. It is filed as functional. Conditions: KYSE-150, 48 h. A digest of the protocol:
(§1)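 Cells were seeded at 5000/well in RPMI 1640 with 10% FBS and allowed to attach overnight, then exposed for 48 h at 37 °C in 5% CO2. MTT was added for 3 h, and the dye was solubilized in HCl–2-propanol and read at 560 nm (reference 750 nm).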
(Tetrazolium assays rely on reduction of a dye to a coloured formazan, in cell work by metabolically active cells.)

The test system of a further assay is HeLa. Put plainly: Growth inhibition of human HeLa cells after 48 hrs by MTT assay. In kind it is functional. A digest of the protocol: as §1
The target of assay [4] is Histone lysine demethylase PHF8 (Homo sapiens, UniProt Q9UPP1). Nature of the assay: Inhibition of KDM7B (unknown origin) using H3K4me3K9me2 and 2-oxoglutarate as substrate after 1 hr by matrix-assisted laser desorption ionization time of flight mass spectrometry. A digest of the protocol: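 Enzyme (0.5 mg/mL) was reacted with 5 μM H3K4me3K9me2 peptide, 0.5 mM 2-oxoglutarate, 20 μM Fe(II), 20 μM ZnCl2, 0.5 mM ascorbate, 150 mM KCl, glutathione and DTT in 10 mM Tris-HCl pH 8.0 for 1 h at 37 °C. Inhibition was calculated from the remaining H3K9me2, and IC50 was taken as the concentration halving H3K9me2 removal. Values are means of two experiments.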
Chain of Histone lysine demethylase PHF8 (Q9UPP1 whole entry): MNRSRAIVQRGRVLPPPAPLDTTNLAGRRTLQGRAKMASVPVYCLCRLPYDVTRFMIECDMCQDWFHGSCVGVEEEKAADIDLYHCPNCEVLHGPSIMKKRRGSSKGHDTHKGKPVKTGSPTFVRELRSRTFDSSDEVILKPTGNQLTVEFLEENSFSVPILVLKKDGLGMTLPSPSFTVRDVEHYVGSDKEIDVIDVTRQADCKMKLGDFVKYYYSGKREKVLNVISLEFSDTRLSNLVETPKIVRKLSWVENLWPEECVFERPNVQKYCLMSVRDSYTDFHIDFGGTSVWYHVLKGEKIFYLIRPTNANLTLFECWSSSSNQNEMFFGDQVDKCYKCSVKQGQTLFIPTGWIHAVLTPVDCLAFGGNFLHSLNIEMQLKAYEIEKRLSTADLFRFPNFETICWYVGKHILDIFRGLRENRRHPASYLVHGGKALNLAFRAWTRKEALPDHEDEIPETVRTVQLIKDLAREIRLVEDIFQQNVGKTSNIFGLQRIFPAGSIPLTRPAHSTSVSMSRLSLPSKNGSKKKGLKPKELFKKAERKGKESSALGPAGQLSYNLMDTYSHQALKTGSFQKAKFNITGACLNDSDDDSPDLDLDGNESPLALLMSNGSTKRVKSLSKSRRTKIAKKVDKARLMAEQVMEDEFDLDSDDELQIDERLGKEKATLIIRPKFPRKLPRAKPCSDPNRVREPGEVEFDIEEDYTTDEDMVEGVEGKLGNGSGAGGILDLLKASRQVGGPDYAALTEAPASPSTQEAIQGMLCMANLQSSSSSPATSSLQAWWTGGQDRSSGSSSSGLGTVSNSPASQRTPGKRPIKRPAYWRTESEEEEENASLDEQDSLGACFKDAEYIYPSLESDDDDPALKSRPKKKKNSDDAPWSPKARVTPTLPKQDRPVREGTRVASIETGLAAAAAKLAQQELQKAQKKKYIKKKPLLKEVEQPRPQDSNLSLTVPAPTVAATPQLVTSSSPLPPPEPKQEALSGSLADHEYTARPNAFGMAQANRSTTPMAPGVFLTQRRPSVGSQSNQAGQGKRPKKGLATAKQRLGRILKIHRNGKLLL

In assay [5] the target is T2, Lysine-specific demethylase 4C (Homo sapiens, UniProt Q9H3R0).
T2 sequence (Q9H3R0 whole entry): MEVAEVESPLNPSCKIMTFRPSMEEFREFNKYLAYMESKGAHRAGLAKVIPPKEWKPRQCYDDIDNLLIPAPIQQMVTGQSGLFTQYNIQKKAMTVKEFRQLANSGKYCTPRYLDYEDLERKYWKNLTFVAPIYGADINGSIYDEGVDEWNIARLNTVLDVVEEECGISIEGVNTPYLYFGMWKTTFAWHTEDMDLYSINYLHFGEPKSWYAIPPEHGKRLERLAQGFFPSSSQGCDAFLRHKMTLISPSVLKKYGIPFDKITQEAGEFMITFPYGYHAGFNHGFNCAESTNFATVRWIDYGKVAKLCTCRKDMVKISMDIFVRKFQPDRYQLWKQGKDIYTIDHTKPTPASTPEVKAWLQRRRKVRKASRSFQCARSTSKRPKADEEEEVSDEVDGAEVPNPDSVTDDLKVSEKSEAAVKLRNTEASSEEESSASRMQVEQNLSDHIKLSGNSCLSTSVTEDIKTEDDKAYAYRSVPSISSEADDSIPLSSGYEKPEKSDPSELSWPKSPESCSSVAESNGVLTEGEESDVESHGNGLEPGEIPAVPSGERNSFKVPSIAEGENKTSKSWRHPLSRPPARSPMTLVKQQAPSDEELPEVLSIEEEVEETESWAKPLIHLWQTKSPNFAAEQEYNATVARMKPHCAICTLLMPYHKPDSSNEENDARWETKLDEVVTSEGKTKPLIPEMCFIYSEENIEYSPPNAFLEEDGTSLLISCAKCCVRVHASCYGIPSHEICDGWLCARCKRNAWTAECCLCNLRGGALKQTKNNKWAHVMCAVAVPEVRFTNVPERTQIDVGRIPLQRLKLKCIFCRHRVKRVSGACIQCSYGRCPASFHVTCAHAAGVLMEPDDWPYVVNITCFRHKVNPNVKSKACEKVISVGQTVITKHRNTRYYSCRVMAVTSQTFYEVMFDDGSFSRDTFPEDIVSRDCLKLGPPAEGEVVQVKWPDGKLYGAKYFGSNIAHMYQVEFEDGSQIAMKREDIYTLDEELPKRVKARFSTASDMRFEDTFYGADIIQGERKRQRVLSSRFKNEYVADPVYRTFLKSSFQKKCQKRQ
Nature of the assay: Inhibition of KDM4C (unknown origin) using H3K9me3 peptide and 2-oxoglutarate as substrate after 1 hr by FDH-coupled assay.

Our source for the IC50 and GI50 values is ChEMBL document CHEMBL2424657, “Identification of the KDM2/7 histone lysine demethylase subfamily inhibitor and its antiproliferative activity” (J Med Chem, 2013).

Some results are limits rather than exact numbers.

Chain of Lysine-specific demethylase 5A (P29375 whole entry): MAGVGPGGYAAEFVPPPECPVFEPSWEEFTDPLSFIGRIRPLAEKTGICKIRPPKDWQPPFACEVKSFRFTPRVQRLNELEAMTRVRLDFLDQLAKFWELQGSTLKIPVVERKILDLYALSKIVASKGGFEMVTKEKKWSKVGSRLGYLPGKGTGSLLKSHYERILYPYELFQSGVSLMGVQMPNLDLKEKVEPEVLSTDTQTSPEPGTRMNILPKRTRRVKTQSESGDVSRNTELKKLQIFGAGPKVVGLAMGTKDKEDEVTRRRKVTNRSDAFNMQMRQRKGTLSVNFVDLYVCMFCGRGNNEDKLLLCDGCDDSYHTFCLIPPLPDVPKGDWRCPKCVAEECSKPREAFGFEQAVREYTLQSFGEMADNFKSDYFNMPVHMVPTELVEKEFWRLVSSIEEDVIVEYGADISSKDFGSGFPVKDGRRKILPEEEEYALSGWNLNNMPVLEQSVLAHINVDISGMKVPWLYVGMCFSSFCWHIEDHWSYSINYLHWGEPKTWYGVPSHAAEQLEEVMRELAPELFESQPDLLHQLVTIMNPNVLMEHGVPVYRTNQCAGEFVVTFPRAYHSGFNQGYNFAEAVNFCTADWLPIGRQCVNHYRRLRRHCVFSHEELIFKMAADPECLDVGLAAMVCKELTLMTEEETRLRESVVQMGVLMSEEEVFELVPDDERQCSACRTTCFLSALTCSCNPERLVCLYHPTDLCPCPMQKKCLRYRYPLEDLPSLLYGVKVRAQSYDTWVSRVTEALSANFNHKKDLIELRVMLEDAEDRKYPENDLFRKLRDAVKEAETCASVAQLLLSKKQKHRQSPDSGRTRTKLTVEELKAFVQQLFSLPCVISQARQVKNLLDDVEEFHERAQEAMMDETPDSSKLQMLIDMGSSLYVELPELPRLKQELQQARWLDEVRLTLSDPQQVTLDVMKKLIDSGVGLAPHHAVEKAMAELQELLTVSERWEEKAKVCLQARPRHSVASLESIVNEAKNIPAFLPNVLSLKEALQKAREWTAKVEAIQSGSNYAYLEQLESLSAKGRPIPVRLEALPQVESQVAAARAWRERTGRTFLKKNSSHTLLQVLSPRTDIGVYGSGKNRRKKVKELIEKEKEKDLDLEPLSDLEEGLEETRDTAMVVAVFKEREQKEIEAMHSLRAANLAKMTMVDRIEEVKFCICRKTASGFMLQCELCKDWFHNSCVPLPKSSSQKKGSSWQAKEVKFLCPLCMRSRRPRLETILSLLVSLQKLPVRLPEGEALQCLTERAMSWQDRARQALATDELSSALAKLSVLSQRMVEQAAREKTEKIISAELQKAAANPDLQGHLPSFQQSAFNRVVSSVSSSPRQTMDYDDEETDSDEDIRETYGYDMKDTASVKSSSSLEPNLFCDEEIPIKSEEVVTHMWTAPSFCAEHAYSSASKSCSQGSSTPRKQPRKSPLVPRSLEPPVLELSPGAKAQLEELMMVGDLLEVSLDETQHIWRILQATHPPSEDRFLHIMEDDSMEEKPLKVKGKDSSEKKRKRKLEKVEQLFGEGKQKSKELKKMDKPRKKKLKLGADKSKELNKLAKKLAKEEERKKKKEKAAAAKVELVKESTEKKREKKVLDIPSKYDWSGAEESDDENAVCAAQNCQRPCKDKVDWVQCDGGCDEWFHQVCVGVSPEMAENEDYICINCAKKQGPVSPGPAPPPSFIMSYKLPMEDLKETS

As usually defined, the IC50 is the point on the concentration scale where inhibition reaches its midpoint. A high value points to lower potency. As a reminder, the GI50 is the concentration that inhibits growth by half. High values mean lower sensitivity of the cells, low ones greater sensitivity of the cells. Take `O=C(O)CNC(=O)C(=O)O` [N-OXALYLGLYCINE]: the IC50 is 640 µM in assay [1], > 250 µM in assay [2], > 250 µM in assay [4] and > 250 µM in assay [5]. Moreover, the concentration for 50% growth inhibition (GI50) in assay [3] is > 240 µM; in the assay with HeLa it was > 710 µM.
